In ChEMBL document CHEMBL1138404, “Bisindole alkaloids of the topsentin and hamacanthin classes from a marine sponge Spongosorites sp” (J Nat Prod, 2007):
In brackets after ≈: the same amount, converted by molar mass.

What was measured:
Pseudomonas aeruginosa [1] = experiment: Antibacterial activity against […] Pseudomonas aeruginosa 1592E; type: functional
Procedure, shortened: (§1)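 Agar dilution MIC: Mueller Hinton agar plates containing 17 serial dilutions of sample (final 25 to 0.002 μg/mL), meropenem and imipenem as standards. Strains grown 18 h at 37 °C in Fleisch extract broth (10% horse serum for some strains), spotted onto plates by automatic inoculator; MIC read after 18 h incubation.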

Escherichia coli [2] = experiment: Antibacterial activity against […] Escherichia coli 078; type: functional; procedure, shortened: as §1
Escherichia coli [3] = experiment: Antibacterial activity against […] Escherichia coli DC2; type: functional; procedure, shortened: as §1
Enterobacter cloacae [4] = experiment: Antibacterial activity against […] Enterobacter cloacae 1321E; type: functional; procedure, shortened: as §1
Pseudomonas aeruginosa [5] = experiment: Antibacterial activity against […] Pseudomonas aeruginosa 1771; type: functional; procedure, shortened: as §1
[6] = Cytotoxicity against human SK-MEL-2 cell line; type: cell-based; conditions: SK-MEL-2 cells, read-out: ED50 (the source's name)
Escherichia coli [7] = experiment: Antibacterial activity against […] Escherichia coli 1507E; type: functional; procedure, shortened: as §1
Salmonella typhimurium = experiment: Antibacterial activity against […] Salmonella Typhimurium; type: functional, Salmonella enterica subsp. enterica serovar Typhimurium; conditions: Salmonella enterica; procedure, shortened: as §1
[8] = Cytotoxicity against human XF498 cell line; type: cell-based; conditions: XF498 cells, read-out: ED50 (the source's name)
Pseudomonas aeruginosa [9] = experiment: Antibacterial activity against […] Pseudomonas aeruginosa 1771M; type: functional; procedure, shortened: as §1
Streptococcus pyogenes [10] = experiment: Antibacterial activity against methicillin-resistant Streptococcus pyogenes 77A; type: functional; procedure, shortened: as §1
Staphylococcus aureus [11] = experiment: Antibacterial activity against methicillin-resistant Staphylococcus aureus SG511; type: functional; procedure, shortened: as §1
Enterobacter cloacae [12] = experiment: Antibacterial activity against […] Enterobacter cloacae P99; type: functional; procedure, shortened: as §1
[13] = Cytotoxicity against human HCT15 cell line; type: cell-based; conditions: HCT-15 cells, read-out: ED50 (the source's name)
Streptococcus pyogenes [14] = experiment: Antibacterial activity against methicillin-resistant Streptococcus pyogenes 308A; type: functional; procedure, shortened: as §1
[15] = Cytotoxicity against human A549 cell line; type: cell-based; conditions: A549 cells, read-out: ED50 (the source's name)
Klebsiella aerogenes = experiment: Antibacterial activity against […] Klebsiella aerogenes 1522E; type: functional; procedure, shortened: as §1
Staphylococcus aureus [16] = experiment: Antibacterial activity against methicillin-resistant Staphylococcus aureus 503; type: functional; procedure, shortened: as §1
Escherichia coli [17] = experiment: Antibacterial activity against […] Escherichia coli DC0; type: functional; procedure, shortened: as §1
Klebsiella oxytoca = experiment: Antibacterial activity against […] Klebsiella oxytoca 1082E; type: functional; procedure, shortened: as §1
Staphylococcus aureus [18] = experiment: Antibacterial activity against methicillin-resistant Staphylococcus aureus 285; type: functional; procedure, shortened: as §1
Enterococcus faecium = experiment: Antibacterial activity against […] Streptococcus faecium MD8b; type: functional; procedure, shortened: as §1
[19] = Cytotoxicity against human SK-OV-3 cell line; type: cell-based; conditions: SK-OV-3 cells, read-out: ED50 (the source's name)
Pseudomonas aeruginosa [20] = experiment: Antibacterial activity against […] Pseudomonas aeruginosa 9027; type: functional; procedure, shortened: as §1
Escherichia coli [21] = experiment: Antibacterial activity against […] Escherichia coli TEM; type: functional; procedure, shortened: as §1

Structure (SMILES)	MIC (Pseudomonas aeruginosa [1]) [mg/L]	MIC (Escherichia coli [2]) [mg/L]	MIC (Escherichia coli [3]) [mg/L]	MIC (Enterobacter cloacae [4]) [mg/L]	MIC (Pseudomonas aeruginosa [5]) [mg/L]	CC50 [6] [mg/L]	MIC (Escherichia coli [7]) [mg/L]	MIC (Salmonella typhimurium) [mg/L]	CC50 [8] [mg/L]	MIC (Pseudomonas aeruginosa [9]) [mg/L]	MIC (Streptococcus pyogenes [10]) [mg/L]	MIC (Staphylococcus aureus [11]) [mg/L]	MIC (Enterobacter cloacae [12]) [mg/L]	CC50 [13] [mg/L]	MIC (Streptococcus pyogenes [14]) [mg/L]	CC50 [15] [mg/L]	MIC (Klebsiella aerogenes) [mg/L]	MIC (Staphylococcus aureus [16]) [mg/L]	MIC (Escherichia coli [17]) [mg/L]	CC50 [19] [mg/L]	other results
O=C1N[C@@H](c2c[nH]c3ccccc23)CN=C1c1c[nH]c2ccccc12	25 (≈ 76.1 µM)	> 25	> 25	> 25	25 (≈ 76.1 µM)	5 (≈ 15.2 µM)	> 25	> 25	17.1 (≈ 52.1 µM)	> 25	25 (≈ 76.1 µM)	> 25	> 25	4.1 (≈ 12.5 µM)	25 (≈ 76.1 µM)	8.3 (≈ 25.3 µM)	> 25	> 25	> 25	11.5 (≈ 35 µM)	MIC (Klebsiella oxytoca): > 25 mg/L; MIC (Staphylococcus aureus [18]): > 25 mg/L; MIC (Enterococcus faecium): > 25 mg/L; MIC (Pseudomonas aeruginosa [20]): > 25 mg/L; MIC (Escherichia coli [21]): > 25 mg/L
O=C1NC[C@@H](c2c[nH]c3ccccc23)N=C1c1c[nH]c2ccccc12	25 (≈ 76.1 µM)	> 25	> 25	> 25	25 (≈ 76.1 µM)	13.7 (≈ 41.7 µM)	> 25	> 25	24.1 (≈ 73.4 µM)	> 25	> 25	> 25	> 25	4.79 (≈ 14.6 µM)	> 25	11.7 (≈ 35.6 µM)	> 25	> 25	> 25	12.6 (≈ 38.4 µM)	MIC (Klebsiella oxytoca): > 25 mg/L; MIC (Staphylococcus aureus [18]): > 25 mg/L; MIC (Enterococcus faecium): > 25 mg/L; MIC (Pseudomonas aeruginosa [20]): > 25 mg/L; MIC (Escherichia coli [21]): > 25 mg/L
O=C1NC[C@@H](c2c[nH]c3ccccc23)N[C@H]1c1c[nH]c2cc(Br)ccc12	> 25	> 25	> 25	> 25	> 25	> 10	> 25	> 25	9.74 (≈ 23.8 µM)	> 25	> 25	> 25	> 25	> 10	25 (≈ 61.1 µM)	9.67 (≈ 23.6 µM)	> 25	> 25	> 25	5.67 (≈ 13.9 µM)	MIC (Klebsiella oxytoca): > 25 mg/L; MIC (Staphylococcus aureus [18]): > 25 mg/L; MIC (Enterococcus faecium): > 25 mg/L; MIC (Pseudomonas aeruginosa [20]): > 25 mg/L; MIC (Escherichia coli [21]): > 25 mg/L
O=C1N[C@H](c2c[nH]c3ccccc23)CN[C@H]1c1c[nH]c2cc(Br)ccc12	–	–	–	–	–	> 10	–	–	> 10	–	–	–	–	> 10	–	> 10	–	–	–	4.92 (≈ 12 µM)	–
O=C1NC[C@@H](c2c[nH]c3cc(Br)ccc23)N[C@H]1c1c[nH]c2ccccc12	25 (≈ 61.1 µM)	> 25	> 25	> 25	25 (≈ 61.1 µM)	7.1 (≈ 17.3 µM)	> 25	> 25	6.8 (≈ 16.6 µM)	> 25	> 25	> 25	> 25	6.3 (≈ 15.4 µM)	25 (≈ 61.1 µM)	4.2 (≈ 10.3 µM)	> 25	> 25	> 25	6 (≈ 14.7 µM)	MIC (Klebsiella oxytoca): > 25 mg/L; MIC (Staphylococcus aureus [18]): > 25 mg/L; MIC (Enterococcus faecium): > 25 mg/L; MIC (Pseudomonas aeruginosa [20]): > 25 mg/L; MIC (Escherichia coli [21]): > 25 mg/L
O=C1NC[C@@H](c2c[nH]c3ccccc23)N[C@H]1c1c[nH]c2ccccc12	–	–	–	–	–	> 10	–	–	> 10	–	–	–	–	> 10	–	> 10	–	–	–	9.64 (≈ 29.2 µM)	–
O=C1N[C@H](c2c[nH]c3cc(Br)ccc23)CN[C@H]1c1c[nH]c2ccccc12	25 (≈ 61.1 µM)	> 25	> 25	> 25	25 (≈ 61.1 µM)	13.1 (≈ 32 µM)	> 25	> 25	19.1 (≈ 46.7 µM)	> 25	> 25	> 25	> 25	6.3 (≈ 15.4 µM)	> 25	7.5 (≈ 18.3 µM)	> 25	> 25	> 25	12.1 (≈ 29.6 µM)	MIC (Klebsiella oxytoca): > 25 mg/L; MIC (Staphylococcus aureus [18]): > 25 mg/L; MIC (Enterococcus faecium): > 25 mg/L; MIC (Pseudomonas aeruginosa [20]): > 25 mg/L; MIC (Escherichia coli [21]): > 25 mg/L
